Measurements taken from ChEMBL document CHEMBL4373727, “Thienopyrimidinone Derivatives That Inhibit Bacterial tRNA (Guanine37-N1)-Methyltransferase (TrmD) by Restructuring the Active Site with a Tyrosine-Flipping Mechanism” (J Med Chem, 2019).
≈ marks a conversion by molar mass, not a printed value. Calls of active or inactive are those of the source. No cut-off for these calls is given here.

Tests used:
Acinetobacter baumannii [1] = assay: Antibacterial activity against Acinetobacter baumannii ATCC 17961 incubated for 24 hrs by serial broth microdilution method; type: functional; conditions: ATCC 17961, 24 h
Method in brief: (§1)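 Log-phase cultures from four colonies grown overnight at 37 °C, inoculated at ~5×10^5 cells/mL in cation-adjusted Mueller–Hinton broth with serially diluted compound. Grown 24 h at 37 °C, then OD600 read. MIC50/MIC90 are the concentrations giving 50%/90% growth inhibition relative to drug-free controls. Two independent experiments in duplicate.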

[2] = test system: Mycobacterium tuberculosis; assay: Bactericidal activity against Mycobacterium tuberculosis H37Rv assessed as reduction in CFU at 1 to 4 times MIC90 incubated for 7 days; type: functional; conditions: 168 h, read-out: MBC99.9
Method in brief: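 Then plated on complete 7H10 agar for CFU. Inoculum plated at time zero. MBC99.9 is a 1000-fold CFU reduction versus the time-zero inoculum.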

Staphylococcus aureus = assay: Bactericidal activity against methicillin-resistant Staphylococcus aureus ATCC 43300 assessed as reduction in CFU at 1 to 4 times MIC90 incubated for 24 hrs; type: functional; conditions: ATCC 43300, 24 h, read-out: MBC99.9
Escherichia coli [3] = assay: Antibacterial activity against Escherichia coli BW25113 incubated for 24 hrs by serial broth microdilution method; type: functional, organism-based; method in brief: as §1
Acinetobacter baumannii [4] = assay: Bactericidal activity against Acinetobacter baumannii ATCC 17961 assessed as reduction in CFU at 1 to 4 times MIC90 incubated for 24 hrs; type: functional; conditions: ATCC 17961, 24 h, read-out: MBC99.9
Klebsiella pneumoniae = assay: Bactericidal activity against Klebsiella pneumoniae ATCC 13883 assessed as reduction in CFU at 1 to 4 times MIC90 incubated for 24 hrs; type: functional, organism-based
Enterococcus faecalis [5] = assay: Bactericidal activity against Enterococcus faecalis ATCC 51299 assessed as reduction in CFU at 1 to 4 times MIC90 incubated for 24 hrs; type: functional, organism-based
[6] = test system: Mycolicibacterium smegmatis; assay: Antibacterial activity against Mycolicibacterium smegmatis MC2 155 incubated for 24 hrs by serial broth microdilution method; type: functional; conditions: MC2 155, 24 h
Method in brief: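 Growth read by OD600. MRSA in cation-adjusted Mueller–Hinton broth, M. smegmatis in complete 7H9. MIC50 and MIC90 are 50% and 90% growth inhibition versus drug-free controls. Two independent experiments, each in duplicate.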

Escherichia coli [7] = assay: Bactericidal activity against Escherichia coli BW25113 assessed as reduction in CFU at 1 to 4 times MIC90 incubated for 24 hrs; type: functional, organism-based
Salmonella enteritidis = assay: Antibacterial activity against Salmonella enteritidis ATCC 13076 incubated for 24 hrs by serial broth microdilution method; type: functional; conditions: Salmonella enterica subsp. enterica serovar Enteritidis; method in brief: as §1
Streptococcus pneumoniae [8] = assay: Antibacterial activity against Streptococcus pneumoniae ATCC 49619 incubated for 24 hrs by serial broth microdilution method; type: functional; conditions: ATCC 49619, 24 h
Method in brief: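 Cultured in MH medium plus 3% defibrinated sheep blood at 37 °C, 5% CO2. Log-phase inoculum ~5×10^5 cells/mL was exposed to serial compound dilutions for 24 h. MIC50/MIC90 are relative to drug-free controls. Two independent experiments in duplicate.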

Streptococcus pneumoniae [9] = assay: Bactericidal activity against Streptococcus pneumoniae ATCC 49619 assessed as reduction in CFU at 1 to 4 times MIC90 incubated for 24 hrs; type: functional; conditions: ATCC 49619, 24 h, read-out: MBC99.9
Enterococcus faecalis [10] = assay: Antibacterial activity against Enterococcus faecalis ATCC 51299 incubated for 24 hrs by serial broth microdilution method; type: functional, organism-based
Method in brief: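 Broth microdilution in brain heart infusion broth, ~5×10^5 cells/mL log-phase inoculum, serial compound dilutions, 24 h at 37 °C, OD600 read-out. MIC50/MIC90 are the concentrations giving 50%/90% growth inhibition relative to drug-free controls. Two independent experiments in duplicate.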

Pseudomonas aeruginosa = assay: Antibacterial activity against Pseudomonas aeruginosa PA14 incubated for 24 hrs by serial broth microdilution method; type: functional, organism-based; method in brief: as §1
[11] = molecular target: T1, tRNA (guanine-N(1)-)-methyltransferase (Mycobacterium tuberculosis (strain ATCC 25618 / H37Rv)) (UniProt P9WFY7); assay: Binding affinity to full length Mycobacterium tuberculosis tRNA (guanine(37)-N1)-methyltransferase expressed in Escherichia coli BL21 (DE3) assessed as thermal stabilization of protein by measuring change in melting temperature at 0.1 mM by SYPRO orange based thermal shift assay
T1 sequence (whole entry): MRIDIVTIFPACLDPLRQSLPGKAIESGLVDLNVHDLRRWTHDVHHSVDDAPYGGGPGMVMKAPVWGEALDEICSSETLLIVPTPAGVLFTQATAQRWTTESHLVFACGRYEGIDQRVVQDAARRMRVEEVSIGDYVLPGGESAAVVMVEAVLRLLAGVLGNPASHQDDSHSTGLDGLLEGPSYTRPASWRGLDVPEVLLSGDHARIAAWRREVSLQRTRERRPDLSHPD
Method in brief: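 Thermal shift: 4 μM TrmD with 5× SYPRO Orange and ligand in 50 mM Tris-HCl pH 8, 150 mM NaCl, 1 mM MgCl2, 1 mM DTT, 0.05% Tween-20. Buffer-only control. Heated from 25 to 95 °C in a real-time PCR instrument, and Tm taken as the unfolding midpoint. Ligand levels: SAH 2 mM, inhibitors 0.1 mM.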

[12] = molecular target: T2, tRNA (guanine-N(1)-)-methyltransferase (Staphylococcus aureus (strain NCTC 8325 / PS 47)) (UniProt Q2FZ43); assay: Binding affinity to full length Staphylococcus aureus tRNA (guanine(37)-N1)-methyltransferase expressed in Escherichia coli BL21 (DE3) assessed as thermal stabilization of protein by measuring change in melting temperature at 0.1 mM by SYPRO orange based thermal shift assay
T2 sequence (whole entry): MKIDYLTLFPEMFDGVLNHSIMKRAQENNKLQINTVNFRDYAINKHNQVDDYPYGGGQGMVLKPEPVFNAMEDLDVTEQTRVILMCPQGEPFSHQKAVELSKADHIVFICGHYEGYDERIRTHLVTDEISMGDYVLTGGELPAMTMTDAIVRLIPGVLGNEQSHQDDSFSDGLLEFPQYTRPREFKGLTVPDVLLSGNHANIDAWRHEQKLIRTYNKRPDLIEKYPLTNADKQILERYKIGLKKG

## CCCCCCCCNCc1ccc(CNC(=O)c2csc3nc[nH]c(=O)c23)cc1
Acinetobacter baumannii [1]
  MIC50: 62 µM (≈ 26.4 µg/mL)
  MIC90: 95 µM (≈ 40.5 µg/mL)
[2]
  MBC: > 100 µM
Staphylococcus aureus
  MBC: 54 µM (≈ 23 µg/mL)
Escherichia coli [3]
  MIC50: inactive
  MIC90: inactive
Acinetobacter baumannii [4]
  MBC: > 100 µM
Klebsiella pneumoniae
  MBC99.9: inactive
Enterococcus faecalis [5]
  MBC99.9: inactive
[6]
  MIC50: 58 µM (≈ 24.7 µg/mL)
Escherichia coli [7]
  MBC99.9: inactive
Salmonella enteritidis
  MIC50: inactive
  MIC90: inactive
Streptococcus pneumoniae [8]
  MIC50: 60 µM (≈ 25.6 µg/mL)
  MIC90: 73 µM (≈ 31.1 µg/mL)
Streptococcus pneumoniae [9]
  MBC: > 100 µM
Enterococcus faecalis [10]
  MIC50: inactive
  MIC90: inactive
Pseudomonas aeruginosa
  MIC50: inactive
  MIC90: inactive

## NC1CCN(Cc2ccc(CNC(=O)c3csc4nc[nH]c(=O)c34)cc2)CC1
[11]
  ΔTm: 1 to 13 °C
[12]
  ΔTm: 1 to 13 °C
